Measured values published in ChEMBL document CHEMBL4627265, “Optimization of 8-oxoadenines with toll-like-receptor 7 and 8 activity” (Bioorg Med Chem Lett, 2020).
pEC50: −log10 of the molar value. Activity calls are given as the source filed them. The rule behind the calls is not given here.

What was measured:
Type in all cases: cell-based
[1] = target: T1, Toll-like receptor 7 (Homo sapiens) (UniProt Q9NYK1); experiment: Agonist activity at TLR7 in human PBMC assessed as induction of plasmacytoid dendritic cell maturation by measuring CD86 level at 0.1 uM after 6 hrs by flow cytometry
T1 sequence (whole entry): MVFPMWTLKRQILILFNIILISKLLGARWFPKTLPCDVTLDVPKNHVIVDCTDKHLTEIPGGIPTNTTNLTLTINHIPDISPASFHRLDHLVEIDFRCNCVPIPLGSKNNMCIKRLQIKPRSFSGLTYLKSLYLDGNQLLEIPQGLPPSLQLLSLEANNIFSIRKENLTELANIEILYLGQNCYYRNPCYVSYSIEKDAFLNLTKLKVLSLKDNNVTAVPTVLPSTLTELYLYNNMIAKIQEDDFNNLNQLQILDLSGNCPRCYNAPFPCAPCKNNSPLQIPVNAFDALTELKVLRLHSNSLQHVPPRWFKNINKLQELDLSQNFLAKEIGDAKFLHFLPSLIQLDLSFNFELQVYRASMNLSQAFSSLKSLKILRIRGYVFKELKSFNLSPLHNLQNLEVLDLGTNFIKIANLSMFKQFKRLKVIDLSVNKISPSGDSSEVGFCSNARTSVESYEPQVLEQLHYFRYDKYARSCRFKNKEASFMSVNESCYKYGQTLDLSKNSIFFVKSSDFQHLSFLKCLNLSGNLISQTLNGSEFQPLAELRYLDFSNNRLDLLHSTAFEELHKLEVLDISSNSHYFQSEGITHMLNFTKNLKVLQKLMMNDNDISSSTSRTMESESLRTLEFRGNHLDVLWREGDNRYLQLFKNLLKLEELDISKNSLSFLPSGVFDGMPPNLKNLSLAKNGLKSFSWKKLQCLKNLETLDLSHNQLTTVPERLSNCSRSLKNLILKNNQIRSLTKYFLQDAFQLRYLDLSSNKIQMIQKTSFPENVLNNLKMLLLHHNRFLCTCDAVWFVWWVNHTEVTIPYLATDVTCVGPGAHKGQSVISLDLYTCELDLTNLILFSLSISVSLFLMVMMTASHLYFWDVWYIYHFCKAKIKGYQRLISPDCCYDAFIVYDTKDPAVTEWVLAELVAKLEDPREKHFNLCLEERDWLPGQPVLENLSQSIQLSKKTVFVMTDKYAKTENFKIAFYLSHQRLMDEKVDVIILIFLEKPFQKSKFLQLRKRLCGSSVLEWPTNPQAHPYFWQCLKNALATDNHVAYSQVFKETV
Outline: (§1)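 hPBMCs stimulated 6 h at a single 0.1 μM dose; HLA-DR, MHC-I, CD80 and CD86 on mDCs and pDCs measured by flow cytometry, expressed as fold change versus unstimulated cells. Mean ± SD of three independent experiments in three different donors.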

[2] = target: T1, Toll-like receptor 7 (Homo sapiens); experiment: Agonist activity at TLR7 in human PBMC assessed as induction of plasmacytoid dendritic cell maturation by measuring CD80 level at 0.1 uM after 6 hrs by flow cytometry; outline: as §1
Toll-like receptor 7 = target: T2, Toll-like receptor 7 (Homo sapiens, UniProt Q9NYK1); experiment: Agonist activity at human TLR7 expressed in HEK293 cells assessed as induction of NFKappaB activity after 24 hrs by SEAP reporter gene assay
T2 sequence (Q9NYK1 whole entry): T1 sequence (whole entry)
Outline: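 HEK293 cells stably transfected with hTLR7 or hTLR8 plus an NFκB-driven SEAP reporter, treated 24 h with compound over a μM range; SEAP secretion read out. EC50 as mean ± SD of three (TLR7) or four (TLR8) independent experiments.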

[3] = target: T1, Toll-like receptor 7 (Homo sapiens); experiment: Agonist activity at TLR7 in human PBMC assessed as IFNalpha stimulation at 10 uM
Outline: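 IFNα secretion by hPBMCs across a μM dose range; MEC = lowest dose tested inducing cytokine, PC = dose giving highest level, PL = peak level at 10 μM. Data representative of one of three independent donors.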

[4] = target: T1, Toll-like receptor 7 (Homo sapiens); experiment: Agonist activity at TLR7 in human PBMC assessed as induction of plasmacytoid dendritic cell maturation by measuring increase in MHC-1 level at 0.1 uM after 6 hrs by flow cytometry relative to control; outline: as §1
[5] = target: T1, Toll-like receptor 7 (Homo sapiens); experiment: Agonist activity at TLR7 in human PBMC assessed as induction of plasmacytoid dendritic cell maturation by measuring increase in HLA-DR level at 0.1 uM after 6 hrs by flow cytometry relative to control; outline: as §1
[6] = target: T1, Toll-like receptor 7 (Homo sapiens); experiment: Agonist activity at TLR7 in human PBMC assessed as induction of plasmacytoid dendritic cell maturation by measuring increase in CD86 level at 0.1 uM after 6 hrs by flow cytometry relative to control; outline: as §1
[7] = target: Toll-like receptor 3 (Homo sapiens) (UniProt O15455); experiment: Agonist activity at human TLR3 expressed in HEK293 cells by SEAP reporter gene assay
[8] = target: T3, Toll-like receptor 9 (Homo sapiens) (UniProt Q9NR96); experiment: Agonist activity at human TLR9 expressed in HEK293 cells by SEAP reporter gene assay
T3 sequence (whole entry): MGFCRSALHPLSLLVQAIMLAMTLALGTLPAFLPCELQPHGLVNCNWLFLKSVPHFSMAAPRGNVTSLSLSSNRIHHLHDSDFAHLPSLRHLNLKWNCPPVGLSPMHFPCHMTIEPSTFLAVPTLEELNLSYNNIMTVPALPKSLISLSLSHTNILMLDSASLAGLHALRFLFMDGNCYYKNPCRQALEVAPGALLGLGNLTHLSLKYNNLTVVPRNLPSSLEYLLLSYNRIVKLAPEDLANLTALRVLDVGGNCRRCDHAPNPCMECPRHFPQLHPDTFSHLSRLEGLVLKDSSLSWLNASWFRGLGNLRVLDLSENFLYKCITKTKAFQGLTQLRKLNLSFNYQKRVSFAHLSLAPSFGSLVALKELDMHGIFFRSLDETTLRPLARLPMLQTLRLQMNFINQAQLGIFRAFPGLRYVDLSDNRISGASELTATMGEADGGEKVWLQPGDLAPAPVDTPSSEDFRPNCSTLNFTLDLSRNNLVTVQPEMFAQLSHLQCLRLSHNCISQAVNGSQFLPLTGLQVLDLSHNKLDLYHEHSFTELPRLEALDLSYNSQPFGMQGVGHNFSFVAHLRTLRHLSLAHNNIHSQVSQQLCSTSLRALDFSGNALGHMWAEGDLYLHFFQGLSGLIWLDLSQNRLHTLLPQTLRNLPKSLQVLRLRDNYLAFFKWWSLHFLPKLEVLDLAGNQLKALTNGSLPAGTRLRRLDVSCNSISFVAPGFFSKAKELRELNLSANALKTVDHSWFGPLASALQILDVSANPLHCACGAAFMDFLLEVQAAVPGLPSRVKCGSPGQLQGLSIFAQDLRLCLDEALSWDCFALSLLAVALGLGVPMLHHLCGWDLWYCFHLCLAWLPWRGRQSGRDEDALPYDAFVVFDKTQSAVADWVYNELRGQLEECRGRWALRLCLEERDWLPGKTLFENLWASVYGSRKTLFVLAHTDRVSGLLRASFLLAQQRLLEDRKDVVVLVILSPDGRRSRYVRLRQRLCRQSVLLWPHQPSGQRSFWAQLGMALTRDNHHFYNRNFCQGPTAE

Chain of Toll-like receptor 3 (Homo sapiens) (O15455 whole entry): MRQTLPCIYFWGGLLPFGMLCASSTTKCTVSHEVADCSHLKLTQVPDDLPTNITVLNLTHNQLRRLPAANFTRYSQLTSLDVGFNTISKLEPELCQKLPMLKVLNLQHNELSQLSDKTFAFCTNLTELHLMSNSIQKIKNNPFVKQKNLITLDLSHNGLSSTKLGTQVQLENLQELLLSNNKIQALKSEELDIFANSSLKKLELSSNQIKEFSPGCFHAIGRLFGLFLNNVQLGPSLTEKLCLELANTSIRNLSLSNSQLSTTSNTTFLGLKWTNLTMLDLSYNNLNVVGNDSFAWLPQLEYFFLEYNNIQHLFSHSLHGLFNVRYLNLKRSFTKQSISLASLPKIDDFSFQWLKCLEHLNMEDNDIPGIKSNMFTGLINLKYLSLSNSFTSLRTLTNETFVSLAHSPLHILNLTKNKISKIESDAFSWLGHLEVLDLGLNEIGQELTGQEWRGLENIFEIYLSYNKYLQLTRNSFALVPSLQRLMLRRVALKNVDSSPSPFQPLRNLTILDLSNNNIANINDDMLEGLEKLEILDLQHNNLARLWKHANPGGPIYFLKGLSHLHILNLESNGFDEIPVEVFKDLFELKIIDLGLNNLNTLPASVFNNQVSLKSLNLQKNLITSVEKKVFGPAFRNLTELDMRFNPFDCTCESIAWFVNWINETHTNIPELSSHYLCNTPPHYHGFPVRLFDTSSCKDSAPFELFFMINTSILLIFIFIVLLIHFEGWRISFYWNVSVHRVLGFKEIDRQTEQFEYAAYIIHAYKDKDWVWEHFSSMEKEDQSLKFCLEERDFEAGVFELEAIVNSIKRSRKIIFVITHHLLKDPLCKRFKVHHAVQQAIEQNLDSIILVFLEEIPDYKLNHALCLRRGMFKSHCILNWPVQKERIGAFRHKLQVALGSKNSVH

| Compound | Activity [1] | Activity [2] | pEC50 (Toll-like receptor 7) | Activity [3] | fold change (FC) [4] | fold change (FC) [5] | fold change (FC) [6] | Activity [7] | Activity [8] |
| --- | --- | --- | --- | --- | --- | --- | --- | --- | --- |
| CCCCOc1nc(N)c2[nH]c(=O)n(CC3CCN(CCN)CC3)c2n1 | inactive | inactive | 4.52 | 3040 pg/mL | 1.5 to 1.7 | 1.5 to 1.7 | 1.7 to 2.3 | – | – |
| CCC[C@H](C)Oc1nc(N)c2[nH]c(=O)n(CCCCCC3CCNCC3)c2n1 | – | – | 6.62 | 2640 pg/mL | 1.7 to 2.3 | 1.7 to 2.3 | – | – | – |
| CCC[C@H](C)Oc1nc(N)c2[nH]c(=O)n(CC3CCN(CCN)CC3)c2n1 | – | – | 5.17 | 4420 pg/mL | – | – | – | – | – |
| CCC[C@@H](C)Oc1nc(N)c2[nH]c(=O)n(CC3CCNCC3)c2n1 | inactive | inactive | 4.45 | 6210 pg/mL | 1.2 to 2.4 | 1.2 to 2.4 | – | inactive | inactive |
| CCC[C@H](C)Oc1nc(N)c2[nH]c(=O)n(CC3CCNCC3)c2n1 | – | – | 5.57 | 5470 pg/mL | 1.2 to 2.4 | 1.2 to 2.4 | 2 | inactive | inactive |
| CCCCNc1nc(N)c2[nH]c(=O)n(CC3CCNCC3)c2n1 | – | – | 4.40 | 5980 pg/mL | – | – | – | – | – |
